This passage reports self-cleavage results from the RNAGym collection of RNA variant scans (doi:10.1002/anie.201605470).

B1: Osa-1-4 twister ribozyme (parent)
chain: CCGCCUAACACUGCCAAUGCCGGUCCCAAGCCCGGAUAAAAGUGGAGGGGGCGG

Variants of B1 are the subject of this data set. The data set is described as follows: self-cleavage, relative activity (ratio to wild type); higher = more cleavage; co-transcriptional. In outline:
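The 48 positions downstream of the cleavage site in a DNA template for a 54-nucleotide Oryza sativa twister ribozyme carried 97 % wild-type base and 1 % of each other base. After in vitro transcription (2 h, 37 °C) with co-transcriptional self-cleavage, the RNA was reverse-transcribed with a template-switching oligonucleotide, PCR-amplified and deep-sequenced. Relative activity is the fraction cleaved, judged by reads with or without upstream sequence and normalised to wild type.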
In the case of C9A U37C, the self-cleavage is 0.53.

A8U G34U: the self-cleavage worked out at 0.1.

In the case of A8U G34C, the self-cleavage worked out at 0.09.

With A8U G34A, the self-cleavage was found to be 0.13.

Consider C9A G48U, for which the self-cleavage was determined as 0.02.

Turning to C9A G48C, the self-cleavage is 0.02.

In the case of C9A G48A, the self-cleavage was 0.02.

For the variant A8G C32G, the self-cleavage stood at 0.13.

Turning to A8G C32U, the self-cleavage was found to be 0.07.

As for A8G C32A, the self-cleavage amounted to 0.05.

Consider C9A G23A, for which the self-cleavage was 0.06.

As to C9A G23U, the self-cleavage stood at 0.02.

Turning to C9A G23C, the self-cleavage amounted to 0.01.

Consider A8G U12A, for which the self-cleavage was 0.16.

Consider A8G U12G, for which the self-cleavage was found to be 0.15.

On to A8G U12C, for which the self-cleavage turned out to be 0.12.

Turning to C9G G48U, the self-cleavage was determined as 0.06.

With C9G G48A, the self-cleavage was 0.07.

In the case of C9G G48C, the self-cleavage came to 0.08.

In the case of A8U U18A, the self-cleavage turned out to be 0.39.

Consider A8U U18C, for which the self-cleavage is 0.26.

For A8U U18G, the self-cleavage is 0.56.

As for A8G C52U, the self-cleavage was found to be 0.73.

In the case of A8G C52G, the self-cleavage worked out at 0.58.

Take A8G C52A: the self-cleavage turned out to be 0.44.

As for C9A G34U, the self-cleavage came to 0.11.

As to C9A G34C, the self-cleavage was 0.08.

As for C9A G34A, the self-cleavage was found to be 0.19.

Take A8G G13U: the self-cleavage came out at 0.03.

In the case of A8G G13C, the self-cleavage came out at 0.03.

Regarding A8G G13A, the self-cleavage amounted to 0.1.

As to C9A G22C, the self-cleavage was determined as 0.03.

With C9A G22A, the self-cleavage was found to be 0.34.

On to C9A G22U, for which the self-cleavage was 0.12.

In the case of A8U C52U, the self-cleavage is 0.57.

A8U C52G: the self-cleavage is 0.49.

Consider A8U C52A, for which the self-cleavage was determined as 0.25.

Consider C9G G13U, for which the self-cleavage is 0.03.

As for C9G G13C, the self-cleavage came to 0.03.

Take C9G G13A: the self-cleavage worked out at 0.06.

In the case of A8U G54A, the self-cleavage came out at 0.17.

As for A8U G54C, the self-cleavage came out at 0.13.

In the case of A8U G54U, the self-cleavage was found to be 0.32.

For the variant C9G G54C, the self-cleavage is 0.77.

Regarding C9G G54A, the self-cleavage came to 0.71.

In the case of C9G G54U, the self-cleavage came out at 0.73.

On to A8G C33U, for which the self-cleavage amounted to 0.21.

On to A8G C33G, for which the self-cleavage is 0.07.

On to A8G C33A, for which the self-cleavage worked out at 0.1.

As for C9G G49C, the self-cleavage was 0.06.

As for C9G G49A, the self-cleavage came to 0.09.

Turning to C9G G49U, the self-cleavage stood at 0.09.

Turning to C9G G47C, the self-cleavage was found to be 0.06.

For C9G G47U, the self-cleavage came to 0.07.

Turning to C9G G47A, the self-cleavage is 0.09.

C9A G19C: the self-cleavage turned out to be 0.04.

For C9A G19A, the self-cleavage worked out at 0.1.

With C9A G19U, the self-cleavage came to 0.07.

As to A8G G51U, the self-cleavage is 0.11.

For the variant A8G G51A, the self-cleavage was found to be 0.22.

In the case of A8G G51C, the self-cleavage worked out at 0.08.

Regarding C9A U43G, the self-cleavage was 0.14.

For the variant C9A U43A, the self-cleavage was 0.37.

Regarding C9A U43C, the self-cleavage is 0.07.

Take A8U U12A: the self-cleavage came to 0.1.

Turning to A8U U12C, the self-cleavage was 0.06.

With A8U U12G, the self-cleavage turned out to be 0.07.

C9G U12A: the self-cleavage was determined as 0.13.

Regarding A8G G34A, the self-cleavage was 0.27.

For the variant A8G G34C, the self-cleavage was 0.13.

With A8G G34U, the self-cleavage stood at 0.16.

As to A8G C20G, the self-cleavage came to 0.09.

As for A8G C20A, the self-cleavage is 0.49.

As to A8G C20U, the self-cleavage stood at 0.58.

On to A8G C25U, for which the self-cleavage was 0.16.

Take A8G C25A: the self-cleavage was 0.08.

Regarding A8G C25G, the self-cleavage was 0.08.

For the variant A8U G23U, the self-cleavage was found to be 0.03.

Turning to A8U G23C, the self-cleavage was determined as 0.04.

As to A8U G23A, the self-cleavage is 0.08.

C9G G45C: the self-cleavage is 0.04.

On to C9G G45U, for which the self-cleavage is 0.07.

Consider C9G G45A, for which the self-cleavage came to 0.11.

For the variant A8U G53U, the self-cleavage is 0.1.

In the case of A8U G53A, the self-cleavage is 0.12.

As to A8U G53C, the self-cleavage worked out at 0.05.

Turning to A8U U37C, the self-cleavage was found to be 0.36.

On to A8U U37G, for which the self-cleavage turned out to be 0.54.

On to A8U U37A, for which the self-cleavage was determined as 0.31.

On to A8G C14G, for which the self-cleavage was 0.1.

For the variant A8G C14A, the self-cleavage is 0.07.

A8G C14U: the self-cleavage stood at 0.14.

Regarding A8U C27U, the self-cleavage was 0.07.

As to A8U C27G, the self-cleavage is 0.05.

A8U C27A: the self-cleavage is 0.06.

For the variant A8U C11A, the self-cleavage was found to be 0.08.

For A8U C11G, the self-cleavage is 0.08.

As for A8U C11U, the self-cleavage was found to be 0.11.

Turning to A8U G22A, the self-cleavage was 0.12.

With A8U G22U, the self-cleavage was 0.08.

In the case of A8U G22C, the self-cleavage was found to be 0.03.

Turning to A8U C15G, the self-cleavage was 0.15.

Take A8U C15U: the self-cleavage is 0.08.

Take A8U C15A: the self-cleavage was found to be 0.08.

As for A8U C20G, the self-cleavage stood at 0.06.

As to A8U C20A, the self-cleavage amounted to 0.48.

For the variant A8U C20U, the self-cleavage was 0.41.

On to C9G G42A, for which the self-cleavage was determined as 0.11.

C9G G42U: the self-cleavage came out at 0.05.

With C9G G42C, the self-cleavage turned out to be 0.07.

In the case of A8G C31A, the self-cleavage amounted to 0.03.

Regarding A8G C31U, the self-cleavage worked out at 0.1.

Regarding A8G C31G, the self-cleavage worked out at 0.08.

In the case of A8G G42C, the self-cleavage turned out to be 0.12.

Consider A8G G42A, for which the self-cleavage was 0.14.

Take A8G G42U: the self-cleavage stood at 0.04.

Regarding A8U G30U, the self-cleavage worked out at 0.02.

Take A8U G30A: the self-cleavage turned out to be 0.02.

Regarding A8U G30C, the self-cleavage was determined as 0.03.

Consider A8U C14A, for which the self-cleavage worked out at 0.04.

With A8U C14U, the self-cleavage amounted to 0.1.

As for A8U C14G, the self-cleavage is 0.05.

Turning to C9A G47U, the self-cleavage came to 0.03.

For C9A G47C, the self-cleavage turned out to be 0.03.

C9A G47A: the self-cleavage was found to be 0.05.

As for A8G G48A, the self-cleavage is 0.06.

For the variant A8G G48C, the self-cleavage came to 0.05.

In the case of A8G G48U, the self-cleavage is 0.04.

As to A8G C27A, the self-cleavage amounted to 0.14.

A8G C27U: the self-cleavage amounted to 0.11.

With A8G C27G, the self-cleavage came out at 0.11.

With C9A G30U, the self-cleavage was 0.01.

On to C9A G30C, for which the self-cleavage is 0.02.

Turning to C9A G30A, the self-cleavage is 0.02.

Consider A8G G23A, for which the self-cleavage came out at 0.13.

Consider A8G G23C, for which the self-cleavage came to 0.05.

On to A8G G23U, for which the self-cleavage was found to be 0.06.

Consider A8G C15G, for which the self-cleavage worked out at 0.29.

Take A8G C15U: the self-cleavage was 0.13.

Consider A8G C15A, for which the self-cleavage turned out to be 0.12.

Regarding A8G G50C, the self-cleavage was 0.27.

Regarding A8G G50U, the self-cleavage is 0.43.

A8G G50A: the self-cleavage came out at 0.53.

Turning to A8U C21G, the self-cleavage was 0.07.

As to A8U C21U, the self-cleavage amounted to 0.28.

Turning to A8U C21A, the self-cleavage came to 0.08.

As to A8U C9G, the self-cleavage stood at 0.11.

A8U C9U: the self-cleavage came out at 0.09.

For the variant A8U C9A, the self-cleavage worked out at 0.09.

As to A8G C11A, the self-cleavage came to 0.15.

On to A8G C11G, for which the self-cleavage worked out at 0.17.

For the variant A8G C11U, the self-cleavage was 0.19.

Regarding A8G G22A, the self-cleavage stood at 0.2.

On to A8G G22C, for which the self-cleavage is 0.07.

For A8G G22U, the self-cleavage came to 0.15.

Consider C9G G53A, for which the self-cleavage amounted to 0.48.

Turning to C9G G53U, the self-cleavage is 0.14.

As to C9G G53C, the self-cleavage stood at 0.05.

In the case of A8G G30A, the self-cleavage was determined as 0.06.

With A8G G30U, the self-cleavage was found to be 0.04.

For A8G G30C, the self-cleavage amounted to 0.07.

As for A8G G19A, the self-cleavage worked out at 0.15.

For A8G G19C, the self-cleavage was 0.07.

For the variant A8G G19U, the self-cleavage amounted to 0.1.

On to C9A G54C, for which the self-cleavage was 0.34.

With C9A G54A, the self-cleavage was 0.43.

Take C9A G54U: the self-cleavage was 0.36.
